Laboratory results reported in ChEMBL document CHEMBL4251598, “Development of novel bis-pyrazole derivatives as antitumor agents with potent apoptosis induction effects and DNA damage” (Eur J Med Chem, 2018).
The source made the active and inactive calls. The calls are words filed in the database; no cut-off is given here.

Experiments:
SMMC-7721 [1] = experiment: Antiproliferative activity against human SMMC7721 cells assessed as inhibition of cell proliferation at 25 uM after 72 hrs by MTT assay relative to control; type: functional; settings: SMMC-7721, 72 h
Summary of the method: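 Cells in DMEM with 10% FBS, plated at 10^4 cells/mL, adhered overnight. Treated at 25 μM for 72 h. MTT added for the last 4 h, formazan dissolved in DMSO, A570 read. Inhibition expressed as percent of untreated. Mean + SD from three separate measurements.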

SMMC-7721 [2] = experiment: Antiproliferative activity against human SMMC7721 cells after 72 hrs by MTT assay; type: functional, cell-based; settings: SMMC-7721, 72 h
Summary of the method: (§1)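 Cells in DMEM with 10% FBS, 10^4 cells/mL, adhered overnight at 37 °C, 5% CO2. Treated in triplicate with a range of concentrations for 72 h. MTT (5 mg/mL solution) added for the last 4 h, formazan dissolved in DMSO, absorbance read at 570 nm. IC50 calculated from percent inhibition. Mean ± SD of three independent experiments.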

SGC-7901 = experiment: Antiproliferative activity against human SGC7901 cells after 72 hrs by MTT assay; type: functional, cell-based; settings: SGC-7901, 72 h; summary of the method: as §1
HCT-116 = experiment: Antiproliferative activity against human HCT116 cells after 72 hrs by MTT assay; type: functional, cell-based; settings: HCT-116, 72 h; summary of the method: as §1
PC-3 = experiment: Induction of apoptosis in human PC3 cells; type: functional, cell-based
SMMC-7721 [3] = experiment: Induction of apoptosis in human SMMC7721 cells assessed as apoptotic cells at 3.2 uM after 72 hrs by FITC-Annexin-V/7AAD/propidium iodide staining based flow cytometry relative to control; type: functional
Summary of the method: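 SMMC-7721 cells cultured overnight, then treated in triplicate with 0.2, 0.8 or 3.2 μM, vehicle, or ADM (3.2 μM) for 72 h. Stained with annexin V and PI (methods section: APC-annexin V/7-AAD) for 15 min at room temperature. Mean ± SD of three independent experiments.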

SMMC-7721 [4] = experiment: Induction of DNA double stranded breaks in human SMMC7721 cells assessed as increase in H2AX phosphorylation at S139 at 0.8 uM after 72 hrs by Western blot analysis; type: functional, cell-based
Summary of the method: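 SMMC-7721 cells treated with vehicle, compound at 0.2, 0.8 or 3.2 μM, or ADM for 72 h. Lysates immunoblotted for H2AX pS139, p-p53 (Ser15), total p53 and β-actin, with ECL detection. Signals quantified by densitometry relative to β-actin, mean ± SD of three experiments.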

SMILES | inhibition at 25 µM (SMMC-7721 [1]) | IC50 (SMMC-7721 [2]) | IC50 (SGC-7901) | IC50 (HCT-116) | further results
CCc1nn(C)c(CO/N=C/c2c(C)nn(C)c2Oc2cccc(Cl)c2)c1Cl | < 80% | – | – | – | –
CCc1nn(C)c(CO/N=C\c2c(C)nn(C)c2Oc2ccc(OC(F)(F)F)cc2)c1Cl | < 80% | – | – | – | –
CCc1nn(C)c(CO/N=C\c2c(C)nn(C)c2Oc2ccc(OC)cc2)c1Cl | < 80% | – | – | – | –
Cc1nn(C)c(Oc2ccc(OC(F)(F)F)cc2)c1/C=N\OCc1c(Cl)c(-c2ccc(F)cc2)nn1C | 80% | 5.21 µM | 2.97 µM | 2.31 µM | –
CCc1nn(C)c(CO/N=C/c2c(C)nn(C)c2Oc2ccccc2F)c1Cl | < 80% | – | – | – | –
CCOC(=O)c1cc(-c2ccccc2)nn1Cc1ccc(Cl)nc1 | – | – | – | – | IC50 (PC-3): 15.2 µM
Cc1ccc(Oc2c(/C=N\OCc3c(Cl)c(-c4ccc(Cl)cc4)nn3C)c(C)nn2C)cc1 | 80% | 5.84 µM | 3.73 µM | 2.85 µM | –
CCc1nn(C)c(CO/N=C/c2c(C)nn(C)c2Oc2ccc(C)cc2)c1Cl | < 80% | – | – | – | –
COc1ccc(Oc2c(/C=N\OCc3c(Cl)c(-c4ccc(F)cc4)nn3C)c(C)nn2C)cc1 | 80% | 2.05 µM | 2.84 µM | 1.18 µM | –
Cc1nn(C)c(Oc2ccc(Cl)cc2)c1/C=N\OCc1c(Cl)c(-c2ccc(F)cc2)nn1C | 80% | 7.97 µM | 8.11 µM | 6.03 µM | –
O=c1[nH]cc(F)c(=O)[nH]1 [FLUOROURACIL] | – | 37.8 µM | 34.4 µM | 29.5 µM | –
Cc1ccc(Oc2c(/C=N\OCc3c(Cl)c(-c4ccc(F)cc4)nn3C)c(C)nn2C)cc1 | 80% | 5.23 µM | 4.62 µM | 2.91 µM | –
CCc1nn(C)c(CO/N=C/c2c(C)nn(C)c2Oc2ccc(F)cc2)c1Cl | < 80% | – | – | – | –
Cc1nn(C)c(Oc2ccc(Cl)cc2)c1/C=N\OCc1c(Cl)c(-c2ccc(Cl)cc2)nn1C | 80% | 6.82 µM | 7.51 µM | 4.67 µM | –
CCc1nn(C)c(CO/N=C/c2c(C)nn(C)c2Oc2cccc(C)c2)c1Cl | < 80% | – | – | – | –
CCc1nn(C)c(CO/N=C/c2c(C)nn(C)c2Oc2ccccc2OC)c1Cl | < 80% | – | – | – | –
CCc1nn(C)c(CO/N=C/c2c(C)nn(C)c2Oc2ccccc2Cl)c1Cl | < 80% | – | – | – | –
CCc1nn(C)c(CO/N=C/c2c(C)nn(C)c2Oc2ccc(I)cc2)c1Cl | < 80% | – | – | – | –
CCc1nn(C)c(CO/N=C/c2c(C)nn(C)c2Oc2ccc(Cl)cc2)c1Cl | < 80% | – | – | – | –
Cc1nn(C)c(Oc2ccc(F)cc2)c1/C=N\OCc1c(Cl)c(-c2ccc(Cl)cc2)nn1C | 80% | 3.23 µM | 4.43 µM | 7.25 µM | –
CCc1nn(C)c(CO/N=C\c2c(C)nn(C)c2Oc2ccccc2OC(F)(F)F)c1Cl | < 80% | – | – | – | –
Cc1nn(C)c(Oc2ccc(F)cc2)c1/C=N\OCc1c(Cl)c(-c2ccc(F)cc2)nn1C | 80% | 6.64 µM | 7.08 µM | 8.02 µM | –
COc1cccc2c1C(=O)c1c(O)c3c(c(O)c1C2=O)C[C@@](O)(C(=O)CO)C[C@@H]3O[C@H]1C[C@H](N)[C@H](O)[C@H](C)O1.Cl [DOXORUBICIN HYDROCHLORIDE] | 80% | 2.67 µM | 4.12 µM | 2.31 µM | Activity (SMMC-7721 [3]): 47.5%; Activity (SMMC-7721 [4]): Active
CCc1nn(C)c(CO/N=C/c2c(C)nn(C)c2Oc2ccccc2C)c1Cl | < 80% | – | – | – | –
Cc1nn(C)c(Oc2ccc(OC(F)(F)F)cc2)c1/C=N\OCc1c(Cl)c(-c2ccc(Cl)cc2)nn1C | 80% | 8.67 µM | 3.22 µM | 3.02 µM | –
Cc1nn(C)c(Oc2ccc(Br)cc2)c1/C=N\OCc1c(Cl)c(-c2ccc(Cl)cc2)nn1C | 80% | 7.13 µM | 5.96 µM | 5.91 µM | –
CCc1nn(C)c(CO/N=C/c2c(C)nn(C)c2Oc2ccc(Br)cc2)c1Cl | < 80% | – | – | – | –
